# Most compounds without a hit are left out; they make up all but 2.3% or so of the library.
# TRPC4 act – TRPC4 (mouse) channel activation; Q9QUQ5; hit rate 0.49% among 310,000; HEK293 TRPC4beta/mu-opioid, Fluo4 calcium fluorescence; active compounds read high; B-score at 10 µM;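 active = B-score above 5 SD of library B-scores, and initial fluorescence ratio not above library mean plus 5 SD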;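 note: positive B-score marks a calcium rise read as TRPC4 activation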
# Target sequence (Q9QUQ5 whole entry, looked up): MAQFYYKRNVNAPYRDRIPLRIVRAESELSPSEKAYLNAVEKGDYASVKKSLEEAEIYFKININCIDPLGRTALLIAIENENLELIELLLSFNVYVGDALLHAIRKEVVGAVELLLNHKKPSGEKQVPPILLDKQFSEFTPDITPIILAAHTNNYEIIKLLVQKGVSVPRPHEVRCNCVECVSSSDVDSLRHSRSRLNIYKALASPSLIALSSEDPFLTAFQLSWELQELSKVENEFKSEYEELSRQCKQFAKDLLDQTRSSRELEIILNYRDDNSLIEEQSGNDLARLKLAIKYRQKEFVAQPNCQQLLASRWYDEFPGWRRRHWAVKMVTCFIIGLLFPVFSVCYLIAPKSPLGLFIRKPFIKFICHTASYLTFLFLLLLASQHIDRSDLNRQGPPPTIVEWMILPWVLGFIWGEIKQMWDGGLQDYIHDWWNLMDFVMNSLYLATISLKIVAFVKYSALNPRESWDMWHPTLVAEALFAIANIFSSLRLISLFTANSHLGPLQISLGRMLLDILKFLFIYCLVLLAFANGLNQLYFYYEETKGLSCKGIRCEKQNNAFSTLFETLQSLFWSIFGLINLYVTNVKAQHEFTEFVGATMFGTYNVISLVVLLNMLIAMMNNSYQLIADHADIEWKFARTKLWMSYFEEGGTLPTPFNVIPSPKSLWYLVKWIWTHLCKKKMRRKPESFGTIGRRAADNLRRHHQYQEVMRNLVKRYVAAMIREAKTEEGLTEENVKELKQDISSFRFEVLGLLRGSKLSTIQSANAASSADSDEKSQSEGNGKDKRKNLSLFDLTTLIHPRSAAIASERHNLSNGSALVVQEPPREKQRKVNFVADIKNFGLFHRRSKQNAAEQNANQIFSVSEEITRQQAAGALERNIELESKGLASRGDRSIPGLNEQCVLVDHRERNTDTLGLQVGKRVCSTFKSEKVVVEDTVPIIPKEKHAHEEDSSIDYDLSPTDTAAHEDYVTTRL
#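 system = HEK293 cells stably co-expressing mouse TRPC4beta and mu-opioid receptor | schedule = Fluo4 dye loading 45 min at room temperature, 110 s recording | measure = B-scored integrated calcium fluorescence ratio | signal = Fluo4 calcium-sensitive dye fluorescence, kinetic, 1 Hz baseline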
# TRPC4 block – TRPC4 (mouse) channel inhibition. HEK293 TRPC4beta/mu-opioid, DAMGO-evoked Fluo4 calcium flux; active compounds read low. B-score at 10 µM. hit rate 0.39% among 300,000. AID 2247;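 active = B-score over 3 SD under the library average, no early fluorescence shift, positive overall ratio signal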
#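 Assay system: Stable TRPC4beta/mu-opioid receptor HEK293 cells | Reagent: DAMGO in two steps, submaximal then maximal | Compound dosing: Single concentration per test compound | Signal: Fluo4 Ca2+ flux fluorescence | Evaluation: Per-well B score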
# TRPC4 potent – allosteric potentiators of mouse TRPC4 channel | Q9QUQ5 | HEK293 TRPC4beta/mu-opioid, DAMGO EC20, Fluo-4 Ca2+ flux; active compounds read high | B-score at 10 µM | hit rate 0.42% among 310,000;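 active = B-score of calcium response area above 5 SD of library B-scores, with initial fluorescence ratio within 5 SD of library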;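 note: B-score of integrated fluorescence ratio over time as area under calcium response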
# TRPC6 act – activators of mouse TRPC6 channel. Q61143. HEK293-TRPC6 membrane potential dye fluorescence; active compounds read high. B-score at 10 µM. hit rate 0.13% among 310,000;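 active = B-score of the integrated fluorescence ratio above library mean plus 3 SD, and starting fluorescence ratio within library mean plus 5 SD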;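 note: higher score means more depolarization so channel activation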
# TRPC6 inh – inhibitors of mouse TRPC6 channel. Q61143. HEK293-TRPC6, membrane potential dye, ACh-evoked depolarization; active compounds read low. B-score at 10 µM. hit rate 1.1% among 310,000. AID 2553;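 active = B-score under library mean minus 3 SD, initial fluorescence not abnormally high, positive integrated signal ratio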;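 note: B-score derived from integrated fluorescence ratio over the kinetic read; more negative B-score means stronger inhibition of depolarization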
# * marks the source's active call; other numbers are inactive results; i = inactive.
SMILES,TRPC4 act,TRPC4 block,TRPC4 potent,TRPC6 act,TRPC6 inh
Cc1cc(C)cc(NC(=O)c2nnn(Cc3cc(C)ccc3C)c2N)c1,i,i,17*,i,i
COc1ccc(-n2c3c(cc(C(=O)NNc4ccccc4)c2=O)C(=O)CC(C)(C)C3)cc1,70*,i,i,i,i
CCc1cc(-c2[nH]ncc2-c2nc3ccccc3n2C)c(O)cc1O,i,i,i,i,i
CN1CCN(C(=O)CCN2C(=O)c3ccccc3C2=O)CC1,i,i,i,i,i
Cc1cccc(NC2CCCCC2NS(=O)(=O)c2ccccc2)c1 (stereo unspecified),i,i,13*,i,i
COc1ccc(N2CCN(S(=O)(=O)CCNC(=O)COc3ccc(Cl)cc3)CC2)cc1,i,i,i,i,i
Cc1cc(SCC(=O)c2cccc([N+](=O)[O-])c2)nc(=O)[nH]1,i,i,41*,i,i
CN1CCN(C(=O)c2cccc(S(=O)(=O)N3CCCCC3)c2)CC1,i,i,i,i,i
CC1OC(OC2C(OC3C(O[C@H]4CC[C@]5(C)C6C=C[C@]78OC[C@@]9(CC[C@@H](C)[C@H](C)C97)[C@H](O)C[C@@]8(C)[C@]6(C)CC[C@H]5C4(C)C)OC(C)C(O)C3O)OC(CO)C(O)C2O)C(O)C(O)C1O (stereo partly specified),376*,i,17*,i,-5.07*
COc1ccccc1C(=O)NNC(=S)NC(=O)c1ccco1,77*,i,i,i,i
COc1ccc(OC)c(Nc2cc(C)nc3nc(C)nn23)c1,i,i,i,i,i
CCOC(=O)C[C@H]1c2cc(F)ccc2S(=O)(=O)N1C1CCCC1,i,i,i,i,i
Cc1ccc(NC(=O)C(C)OC(=O)Cc2c[nH]c3ccccc23)cc1 (stereo unspecified),i,-6*,i,i,i
Cn1c(=O)c(/C=C/c2ccccc2)nc2ccccc21,i,i,i,i,i
CCOC(=O)CC1(NC(=O)C2CCC(=O)N(Cc3ccccc3F)C2)CCCCC1 (stereo unspecified),i,i,i,i,i
CN1CCCCC1CCN1c2ccccc2Sc2ccc(S(C)=O)cc21 (stereo unspecified),i,i,i,i,-7.48*
COc1cc(/C=C2\S/C(=N/S(=O)(=O)Cc3ccccc3)NC2=O)c([N+](=O)[O-])cc1OC,i,i,i,i,i
CCOC(=O)c1cn(Cc2ccccc2)c(C(=O)OC(C)(C)C)c1O,107*,i,i,i,i
Cc1ccn2cc(-c3ccc4c(c3)NC(=O)CO4)nc2c1,i,i,i,i,i
c1ccc(N2CCN(c3nc(-c4ccccn4)nc4ccccc34)CC2)cc1,i,i,i,i,-5.62*
N=C1C(c2nc3ccccc3s2)=C(O)CN1Cc1ccccc1,i,i,i,i,i
COc1ccc(S(=O)(=O)Cc2ccc(C(=O)NC3CCCCC3)o2)cc1,i,i,i,i,i
COCCn1c(SCC(=O)c2ccccc2)nc2ccccc2c1=O,i,-7*,i,i,i
O=C(NCC(O)CO)c1csc(Nc2cccc3ccccc23)n1 (stereo unspecified),i,i,i,i,i
O=C(c1cccc([N+](=O)[O-])c1)N1CCCC(C(=O)N2CCCCCC2)C1 (stereo unspecified),i,i,29*,i,i
SMILES,TRPC4 act,TRPC4 block,TRPC4 potent,TRPC6 act,TRPC6 inh
CCC1(c2ccc(F)cc2)NC(=O)N(CC(=O)c2cc(C)n(C3CC3)c2C)C1=O (stereo unspecified),54*,i,16*,i,i
CCCCN(CC)CCCNC(=O)Cn1nc(Cc2ccncc2)c2ccccc2c1=O,133*,i,i,i,i
O=[N+]([O-])c1ccc(Cc2ccccn2)c([N+](=O)[O-])c1,i,i,i,i,i
Cc1csc2c(N3CCN(C(=S)Nc4ccc(F)cc4F)CC3)ncnc12,124*,i,i,i,i
CCOc1ccc(CCNC(=O)C2CCCN(c3nn4c(=O)cc(C)nc4s3)C2)cc1OCC (stereo unspecified),i,i,i,i,i
CCCCn1c(N)c(N(CCOC)C(=O)c2ccc(-c3ccc(C(C)=O)cc3)o2)c(=O)[nH]c1=O,i,i,92*,i,i
CN1CCN(NC(=O)c2ccc(Cl)c([N+](=O)[O-])c2)CC1,44*,i,i,i,i
CC(=O)n1cc([C@@H]2C=C(C(=O)NCc3ccccc3)O[C@H](OCc3ccc(CO)cc3)C2)c2ccccc21,i,i,15*,i,i
O=C(/C=C/c1ccc(F)cc1)NNC(=O)CCN1CCN(Cc2ccccc2)CC1,50*,i,i,i,i
Cc1ccsc1/C=N/Nc1ncc(Cl)cc1Cl,i,i,10*,i,i
COc1cc(S(=O)(=O)N2CCOCC2)ccc1NC(=O)COC(=O)CC12CC3CC(CC(C3)C1)C2,i,i,i,i,i
O=C1CCC(=O)N1c1ccc(NC2CCN(Cc3ccccc3)CC2)c([N+](=O)[O-])c1,83*,i,i,i,i
COC(=O)c1ccc(CSc2nc3ccccc3c(=O)n2CC(C)C)o1,i,-7*,i,i,i
O=C(NNC(=S)NC(=O)c1cccc([N+](=O)[O-])c1)c1ccc(Br)cc1,79*,i,i,i,i
NC(=O)C[N+]1(CC#CC(O)(c2ccccc2)c2ccccc2)CCCC1,i,i,i,i,i
COCCn1nnnc1C(c1cccc(OC)c1OC)N1CCN(C(=O)c2ccco2)CC1 (stereo unspecified),i,i,i,i,i
Cc1ccc(C(=O)OCc2nnc(-c3ccccc3)o2)cc1S(=O)(=O)N1CCOCC1,i,i,i,i,i
Cc1cccn2c(=O)c3cc(S(=O)(=O)c4ccc(F)cc4)c(=N)n(Cc4ccco4)c3nc12,i,i,i,i,i
O=c1[nH]c(O)c(C=Nc2ccc(Cl)cc2Cl)c(=O)[nH]1,i,i,i,i,i
COc1cc(CNC2CCCC2)cc(Cl)c1OCc1ccc(F)cc1,i,-7*,i,i,i
CCc1noc(C)c1C(=O)Nc1ccc(S(=O)(=O)N2CCCCC2)cc1,i,i,i,i,i
C=CS(=O)(=O)c1sc(Cl)c(N2CCOCC2)c1[N+](=O)[O-],i,-6*,i,i,i
CC1(C)CC(=O)C(C=NCCN2CCN(C3CC(=O)N(c4ccc(F)cc4)C3=O)CC2)=C(O)C1 (stereo unspecified),i,i,i,i,i
Cc1ccc(NC(=O)CNCC(c2ccccc2)N(C)C)cc1F (stereo unspecified),147*,i,i,i,i
CCCCN(C)CCCNC(=O)CN1N=C(c2ccc(Cl)cc2)CCC1=O,102*,i,12*,i,i

# Screening data (PubChem)
